Data published in ChEMBL document CHEMBL3045564, “Synthesis of photosynthesis-inhibiting nostoclide analogues” (J Agric Food Chem, 2008).
Activity calls are given as the source filed them. The rule behind the calls is not given here.

Tests used:
Spinacia oleracea [1] = assay: Inhibition of photosynthesis in isolated Spinacia oleracea (spinach) chloroplasts assessed as reduction in light-driven ferricyanide reduction at 10 uM; type: functional
Procedure, shortened: (§1)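 Thylakoid membranes from market spinach leaves, homogenized in ice-cold Tricine-NaOH pH 8.0 with NaCl, MgCl2 and 0.4 M sucrose. Osmotically swollen, kept on ice in the dark. Portions with 20 μg chlorophyll incubated at 24 °C with 1 mM K3Fe(CN)6. Run under saturating light (800 μmol m⁻² s⁻¹), A420 read every 30 s for 10 min. Triplicate; percent inhibition versus untreated controls.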

Spinacia oleracea [2] = assay: Inhibition of photosynthesis in isolated Spinacia oleracea (spinach) chloroplasts assessed as reduction in light-driven ferricyanide reduction at 5 uM; type: functional; procedure, shortened: as §1

| Compound | inhibition (Spinacia oleracea [1]) | inhibition (Spinacia oleracea [2]) |
| --- | --- | --- |
| CN(C)c1ccc(/C=C2/C=C(Cc3ccccc3)C(=O)O2)c(Cl)c1 | 25.4% | 13.8% |
| O=C1O/C(=C\c2ccccc2O)C=C1Cc1ccccc1 | inactive | inactive |
| O=C1O/C(=C\c2ccccc2C(F)(F)F)C=C1Cc1ccccc1 | 44.9% | 23.3% |
| O=C1O/C(=C\c2ccc(Br)cc2)C=C1Cc1ccccc1 | inactive | inactive |
| O=C1O/C(=C\c2cccc(O)c2)C=C1Cc1ccccc1 | 6.9% | inactive |
| COc1ccc(OC)c(/C=C2/C=C(Cc3ccccc3)C(=O)O2)c1 | 43.5% | 30.3% |
| O=C1O/C(=C\c2cccc(Br)c2)C=C1Cc1ccccc1 | 22.6% | 13.8% |
| CN(C)C(=O)Nc1ccc(Cl)c(Cl)c1 | 95.1% | 93.2% |
| O=C1O/C(=C\c2ccc(O)cc2)C=C1Cc1ccccc1 | 6.5% | inactive |
| Cc1cccc(/C=C2/C=C(Cc3ccccc3)C(=O)O2)c1 | 16.7% | 8% |
| O=C1O/C(=C\c2ccccc2Cl)C=C1Cc1ccccc1 | 30.8% | 19.4% |
| N#Cc1ccc(/C=C2/C=C(Cc3ccccc3)C(=O)O2)cc1 | inactive | inactive |
| O=C1O/C(=C\c2c(F)c(F)c(F)c(F)c2F)C=C1Cc1ccccc1 | 6.6% | inactive |
| CCc1ccc(/C=C2/C=C(Cc3ccccc3)C(=O)O2)cc1 | 50.7% | 40.6% |
| O=C1O/C(=C\c2ccccc2Br)C=C1Cc1ccccc1 | 21.8% | inactive |
| O=C1O/C(=C\c2ccc([N+](=O)[O-])cc2)C=C1Cc1ccccc1 | 57.8% | 49.8% |
| N#Cc1cccc(/C=C2/C=C(Cc3ccccc3)C(=O)O2)c1 | inactive | inactive |

| Compound | inhibition (Spinacia oleracea [1]) | inhibition (Spinacia oleracea [2]) |
| --- | --- | --- |
| O=C1O/C(=C\c2cccc(Cl)c2)C=C1Cc1ccccc1 | 20.3% | 5.8% |
| O=C1O/C(=C\c2cccc(F)c2)C=C1Cc1ccccc1 | 28.8% | 9.5% |
| COc1ccc(/C=C2/C=C(Cc3ccccc3)C(=O)O2)cc1 | 15% | 8.5% |
| O=C1O/C(=C\c2ccc(Cl)cc2)C=C1Cc1ccccc1 | 5.8% | inactive |
| O=C1O/C(=C\c2ccccc2F)C=C1Cc1ccccc1 | 49.5% | 24.5% |
| O=C1O/C(=C\c2cccc(C(F)(F)F)c2)C=C1Cc1ccccc1 | 49.9% | 27.3% |
| CN(C)c1ccc(/C=C2/C=C(Cc3ccccc3)C(=O)O2)cc1 | 7.1% | 5.7% |
| Cc1ccccc1/C=C1/C=C(Cc2ccccc2)C(=O)O1 | 26% | 16.7% |
| Cc1ccc(/C=C2/C=C(Cc3ccccc3)C(=O)O2)cc1 | 8% | inactive |
| COc1cc(OC)c(/C=C2\C=C(Cc3ccccc3)C(=O)O2)c(OC)c1 | 43.6% | 25.2% |
| O=C1O/C(=C\c2ccc(C(F)(F)F)cc2)C=C1Cc1ccccc1 | 55.5% | 34% |
| O=C1O/C(=C\c2ccc(-c3ccccc3)cc2)C=C1Cc1ccccc1 | inactive | inactive |
| COc1ccc(/C=C2/C=C(Cc3ccccc3)C(=O)O2)cc1O | inactive | inactive |
| CN(C)c1cccc(/C=C2/C=C(Cc3ccccc3)C(=O)O2)c1 | 38.6% | 10.9% |
| O=C1O/C(=C\c2cccc([N+](=O)[O-])c2)C=C1Cc1ccccc1 | 39.5% | 30% |
| O=C1O/C(=C\c2ccccc2)C=C1Cc1ccccc1 | 29.2% | 12.7% |
| O=C1O/C(=C\c2ccc(F)cc2)C=C1Cc1ccccc1 | 25.6% | 9.2% |
